Shown are actives, neighbours in structure and some others; about 2.3% of the full set was active somewhere.
DSG3 Ab inh: blocks pemphigus antibody binding to human desmoglein-3. binding (percent of control), % at 10 µM. AID 588358. DSG3-coupled beads, scFv-anti-DSG3-GFP binding, flow cytometry; stronger effect = lower value. 0.48% of 310,000 active;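 active means binding more than 3 SD below its plate's average and above zero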;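 further: hits lower antibody fragment binding to DSG3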
Mcl1 Noxa PPI: Mcl-1/Noxa interaction inhibition. inhibition, % at 21.7 µM. TR-FRET Mcl-1/Noxa peptide binding, 2 h. Q07820. 1.5% of 220,000 active;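 active means compounds that cut the protein-peptide binding signal by more than 50% relative to plate controls in a single-dose test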;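 further: His-tagged Mcl-1 with rhodamine Noxa BH3 peptide and terbium anti-His antibody; 0% = Mcl-1 plus Noxa peptide wells and 100% = peptide-only wells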
Mcl1 Bid PPI: Mcl-1/Bid interaction inhibition; Q07820; TR-FRET Mcl-1/Bid-Dy647 peptide binding, 1536-well; inhibition, % at 21.7 µM; 0.97% of 220,000 active; AID 1021;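 active means compounds that cut the binding signal by more than half at the single screening dose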;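 further: His-tagged Mcl-1 with europium anti-His antibody binding Bid BH3 peptide; 0% = Mcl-1 plus peptide wells and 100% = peptide-only wells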
T cell modulator: modulates CD8 T cell binding to vesicles. 2C CD8+ T cell-vesicle binding, flow cytometry; stronger effect = lower value. 0.068% of 330,000 active. response (vesicle binding), % at 7 µM. AID 2052;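 active means response, share of CD8 T cells binding vesicles, and their 90th percentile fluorescence all below set limits, cut at about 80% in these data, passing the limit was not always enough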;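 further: values below 100% mean blocked vesicle binding to the CD8+ T cells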
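System: murine 2C transgenic CD8+ T lymphocytes; also added: QL9-loaded Drosophila micro-vesicles; times: binding 1.5 h at 37 °C; measured by: flow cytometry, PE anti-B7-1 (FL2) versus Alexa647 anti-CD8 (FL8), PFA-fixed; control set: Peptide-free naked vesicles (low) and QL9 vesicles with 0.7% DMSO vehicle (high)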
MCL1 BIM primary: MCL1-BIM-BH3 interaction inhibition (human); 0.68% of 320,000 active; inhibition, % at 10.9 µM; GST-MCL1 / FITC-Bim-BH3 fluorescence polarization; Q07820; AID 2057;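 active means inhibition above the mean inhibition of all tested compounds plus 3 SD, set per campaign, cut at about 40% in these data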;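 further: 0% = DMSO wells and 100% = unlabeled Bim-BH3 peptide control; higher means more loss of mP so more displacement of Bim peptide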
Mcl-1 Bim block: disrupts Bim peptide binding to human Mcl-1; Q07820; Bead-based flow cytometry, Bim peptide-Mcl-1 binding; inhibition, % at 10 µM; 0.1% of 190,000 active; AID 1009; in the data active means inhibition above about 40%;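 further: 0% = no compound tracer wells and 100% = peptide blocker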
BCLXL inh confirm: counter-screen for MCL1 inhibitors: confirmation of human Bcl-xL inhibitors. shares compounds with MCL1 BIM primary. GST-Bcl-xL / FITC-Bim BH3 peptide FP binding. inhibition, % at 10.9 µM. 54% of 1,700 active. AID 2166;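 active means inhibition above a cutoff equal to the mean inhibition of all tested compounds plus 3 SD, cut at about 30% in these data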;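 further: 0% = DMSO wells and 100% = unlabeled Bim BH3 control peptide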
MCL1 inh confirm: MCL1-BIM-BH3 interaction inhibition, confirmation. shares compounds with MCL1 BIM primary. GST-MCL1 / FITC-Bim-BH3 fluorescence polarization. inhibition, % at 10.9 µM. 61% of 1,700 active. AID 2168;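 active means inhibition above the average of all tested compounds plus 3 SD, cut at about 40% in these data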;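 further: 0% = DMSO wells and 100% = unlabeled Bim-BH3 control peptide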
The depositor's hits bear a star; i = inactive; ? = inconclusive; nt = no result given; + = active, no number.

SMILES	DSG3 Ab inh	Mcl1 Noxa PPI	Mcl1 Bid PPI	T cell modulator	MCL1 BIM primary	Mcl-1 Bim block	BCLXL inh confirm	MCL1 inh confirm
O=C(Nc1nccs1)c1cccc(NC(=O)C(F)(F)F)c1	101	12	-14	399	5	nt	nt	nt
CCc1cccc2c1NC(=O)C21OCCO1	104	nt	nt	181	5	nt	nt	nt
CCCCCCn1ccc(=N)cc1	102	-7	-7	191	6	1	nt	nt
CSc1cccc(NC(=O)COC(=O)c2ccccn2)c1	nt	nt	nt	127	-8	nt	nt	nt
CSc1nc(N(C)CCO)c2sc3nc(-c4ccco4)c4c(c3c2n1)CCC4	102	103*	93*	387	75*	8	36*	76*
c1ccc(CSc2nnc(-c3ccco3)n2Cc2ccco2)cc1	95	5	-4	546	3	0	nt	nt
COc1ccc(Cl)cc1CN1CCN(c2nc(C)cc(C)c2C#N)CC1	?	14	-8	378	85*	-1	57*	82*
Cc1ccnc(N2C(=O)c3cccc4c([N+](=O)[O-])ccc(c34)C2=O)c1	88	nt	25	404	103*	0	82*	119*
Cc1ccc(CCNC(=O)C2CCN(S(=O)(=O)N3CCOCC3)CC2)cc1	102	nt	nt	959	5	nt	nt	nt
OCC(Cc1ccccc1)Nc1c2ccccc2nc2ccccc12 (stereo not given)	102	23	-25	i	40*	-3	22	24
Cc1oc(/N=C/c2ccc(O)cc2O)c(C#N)c1C	93	17	-46	717	65*	0	57*	65*
COCCN(CCOC)Cc1c(O)ccc2c1O/C(=C\c1ccco1)C2=O	116	nt	nt	278	110*	nt	107*	118*
Cc1ccc(NC(=O)c2ncn(CCCNCC3CCCCC3)n2)cc1C	110	nt	nt	nt	nt	nt	nt	nt
NC(=O)C1(Nc2ccc(C(=O)O)cc2)CCCC1	90	nt	nt	nt	nt	nt	nt	nt
COc1ccc(C(=O)OCC(=O)Nc2ncc([N+](=O)[O-])s2)cc1OC	90	nt	nt	414	74*	nt	28	58*
O=C(NCC1CCCO1)c1cc(-c2ccncc2)nc2ccccc12 (stereo not given)	98	nt	nt	nt	nt	nt	nt	nt
O=[N+]([O-])c1nn(-c2ccc3c(c2)OCCO3)n(O)c1=NCc1ccc(F)cc1Cl	96	10	-17	559	67*	-3	10	0
CC(=O)Nc1sc(NC(=O)c2ccc(Cl)cc2)nc1-c1cccs1	96	31	-19	207	7	-1	nt	nt
NC(=O)/C(=C/c1ccco1)C(N)=S	nt	25	-10	i	116*	nt	21	18
CCOC(=O)c1c([N+](=O)[O-])c(C)[nH]c(=O)c1C#N	105	11	3	143	22	nt	nt	nt
COc1ccc2ccc3c(c2c1)N=CC1(O3)N(C)c2ccccc2C1(C)C (stereo not given)	99	44	-28	369	54*	-4	62*	83*
O=C(NCCC1=CCCCC1)C(=O)NCc1ccncc1	52*	10	-19	190	68*	2	9	-1
CCN(C[C@H]1N[C@@](CC)(C(=O)OC)[C@H]2C(=O)N(C)C(=O)[C@@H]12)S(=O)(=O)c1ccc(C(F)(F)F)cc1	88	nt	nt	165	nt	nt	nt	nt
